This is an account of results in ChEMBL document CHEMBL1136943, “Nocathiacin analogs: Synthesis and antibacterial activity of novel water-soluble amides” (Bioorg Med Chem Lett, 2009).

Molecules are shown by their SMILES. ≈ marks a conversion by molar mass, not a printed value. A value given as a limit tells only on which side of the number the result lay.

Data set [1] has as its system Staphylococcus aureus. In words: Antibacterial activity against Staphylococcus aureus MB2865 in liquid culture by turbidity method. The data set is classed as functional. An outline of the steps:
(§1)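 MIC is the lowest concentration giving 100% inhibition of bacterial growth in liquid culture, read by turbidity.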

Data set [2] relates to Streptococcus pneumoniae. In words: Antibacterial activity against Streptococcus pneumoniae CL2883 in liquid culture by turbidity method. The data set is classed as functional. An outline of the steps:
as §1

Data set [3] deals with Enterococcus faecalis. As to the kind of experiment: Antibacterial activity against Enterococcus faecalis C21560 in liquid culture by turbidity method. The data set is classed as functional. An outline of the steps:
as §1

Data set [4] concerns Staphylococcus aureus. As to the kind of experiment: Antibacterial activity against Staphylococcus aureus infected in mouse model assessed as reduction of >= 2 log 10 cfu kidney burden. The data set is classed as functional. An outline of the steps:
(§2)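 Systemic S. aureus infection mouse model (SATOA). Compounds were given iv; […]. Kidney bacterial burden (cfu) was compared with untreated control. ED99 is the dose giving a reduction of at least 2 log10 cfu in kidney burden.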

In data set [5] the target is T1, Type-2 angiotensin II receptor (Homo sapiens, UniProt P50052).
T1 sequence (P50052 whole entry): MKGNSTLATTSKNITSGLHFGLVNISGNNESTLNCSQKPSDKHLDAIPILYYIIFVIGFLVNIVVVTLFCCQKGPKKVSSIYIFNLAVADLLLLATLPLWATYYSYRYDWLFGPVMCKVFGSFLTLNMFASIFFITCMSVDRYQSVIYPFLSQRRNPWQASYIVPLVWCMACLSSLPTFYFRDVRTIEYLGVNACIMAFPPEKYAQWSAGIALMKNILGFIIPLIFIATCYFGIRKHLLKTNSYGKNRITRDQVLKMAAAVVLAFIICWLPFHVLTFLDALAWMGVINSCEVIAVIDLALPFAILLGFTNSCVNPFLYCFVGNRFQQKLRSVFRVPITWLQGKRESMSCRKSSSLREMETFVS
As to the kind of experiment: Inhibition of AT2 receptor. An outline of the steps:
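AT2 IC50 derived from four dose levels per compound, following a published protocol.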

A short description of data set [6]: Solubility in water at pH 3.4. The data set is classed as physicochemical. An outline of the steps: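 Amorphous powders from lyophilized material, as TFA salts; aqueous solubility measured by nephelometry.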
Data set [7] has as its system Staphylococcus aureus. In words: Antibacterial activity against Staphylococcus aureus infected iv bid dosed mouse model assessed as reduction of colony forming unit in kidney. The data set is classed as functional. An outline of the steps:
as §2

In data set [8] the test system is Enterococcus faecalis. As to the kind of experiment: Antibacterial activity against Enterococcus faecalis. The data set is classed as functional. An outline of the steps:
as §1

In general, MIC refers to the least concentration at which growth counts as inhibited. One may read the IC50 as the point on the concentration scale where inhibition reaches its midpoint. High values mean weaker potency, low ones greater potency. For the compound `CO/C(C)=C1/NC(=O)[C@H]([C@@H](C)O)NC(=O)c2csc(n2)-c2cc(O)c(-c3nc(C(=O)N4CCN(C)CC4)cs3)nc2-c2csc(n2)[C@@H]2COC(=O)c3c4c5c(cccc5n3O)COC(=O)[C@@H](O[C@H]3C[C@](C)(O)[C@H](N(C)C)[C@H](C)O3)[C@@H](OC4)[C@H](NC(=O)c3csc1n3)c1nc(cs1)C(=O)N2`, the MIC in data set [1] is 0.06 µg/mL (≈ 0.0413 µM); in data set [2], 0.015 µg/mL (≈ 0.0103 µM); in data set [3] it was 0.06 µg/mL (≈ 0.0413 µM). For the same compound, the ED99 in data set [4] was found to be 0.24 mg/kg. Besides, the concentration for half-maximal inhibition (IC50) in data set [5] was 0.102 µM.
On to `CO/C(C)=C1/NC(=O)[C@H]([C@@H](C)O)NC(=O)c2csc(n2)-c2cc(OC)c(-c3nc(C(=O)NCCCN4CCN(C)CC4)cs3)nc2-c2csc(n2)[C@@H]2COC(=O)c3c4c5c(cccc5n3O)COC(=O)[C@@H](O[C@H]3C[C@](C)(O)[C@H](N(C)C)[C@H](C)O3)[C@@H](OC4)[C@H](NC(=O)c3csc1n3)c1nc(cs1)C(=O)N2`, for which, in data set [1], 0.09 µg/mL (≈ 0.0591 µM) was the least that counted as inhibitory (MIC). In data set [5], this compound came in with a concentration for half-maximal inhibition (IC50) of 0.85 µM.
The term solubility denotes the dissolved amount per volume that the medium holds. A low value points to little dissolved substance. In turn, `CO/C(C)=C1/NC(=O)[C@H]([C@@H](C)O)NC(=O)c2csc(n2)-c2cc(OC)c(-c3nc(C(=O)NCCCN4CCOCC4)cs3)nc2-c2csc(n2)[C@@H]2COC(=O)c3c4c5c(cccc5n3O)COC(=O)[C@@H](O[C@H]3C[C@](C)(O)[C@H](N(C)C)[C@H](C)O3)[C@@H](OC4)[C@H](NC(=O)c3csc1n3)c1nc(cs1)C(=O)N2.Cl` registered a solubility in data set [6] of 68 mg/mL.
With `CO/C(C)=C1/NC(=O)[C@H]([C@@H](C)O)NC(=O)c2csc(n2)-c2cc(O)c(-c3nc(C(=O)N(C)CCN(C)C)cs3)nc2-c2csc(n2)[C@@H]2COC(=O)c3c4c5c(cccc5n3O)COC(=O)[C@@H](O[C@H]3C[C@](C)(O)[C@H](N(C)C)[C@H](C)O3)[C@@H](OC4)[C@H](NC(=O)c3csc1n3)c1nc(cs1)C(=O)N2`, the MIC is 0.06 µg/mL (≈ 0.0413 µM) in data set [1], 0.0038 µg/mL (≈ 0.00261 µM) in data set [2] and 0.12 µg/mL (≈ 0.0826 µM) in data set [3]. For the same compound, the ED99 in data set [4] was over 0.5 mg/kg.
Consider `CO/C(C)=C1/NC(=O)[C@H]([C@@H](C)O)NC(=O)c2csc(n2)-c2cc(O)c(-c3nc(C(=O)NCCNC(=O)CN(C)C)cs3)nc2-c2csc(n2)[C@@H]2COC(=O)c3c4c5c(cccc5n3O)COC(=O)[C@@H](O[C@H]3C[C@](C)(O)[C@H](N(C)C)[C@H](C)O3)[C@@H](OC4)[C@H](NC(=O)c3csc1n3)c1nc(cs1)C(=O)N2`, for which the MIC in data set [1] was determined as 0.019 µg/mL (≈ 0.0127 µM); in data set [2], 0.00059 µg/mL (≈ 0.000394 µM); in data set [3], 0.09 µg/mL (≈ 0.0601 µM). Also, the ED99 in data set [4] was found to be 0.2 mg/kg. Further, the IC50 in data set [5] was 0.078 µM.
For `CO/C(C)=C1/NC(=O)[C@H]([C@@H](C)O)NC(=O)c2csc(n2)-c2cc(O)c(-c3nc(C(=O)NCCNC(=O)CN4CCOCC4)cs3)nc2-c2csc(n2)[C@@H]2COC(=O)c3c4c5c(cccc5n3O)COC(=O)[C@@H](O[C@H]3C[C@](C)(O)[C@H](N(C)C)[C@H](C)O3)[C@@H](OC4)[C@H](NC(=O)c3csc1n3)c1nc(cs1)C(=O)N2` the same measures were 0.0038 µg/mL (≈ 0.00247 µM), 0.00048 µg/mL (≈ 0.000312 µM), 0.06 µg/mL (≈ 0.039 µM), 0.05 mg/kg and 0.25 µM.
In the same order, the values of `CO/C(C)=C1/NC(=O)[C@H]([C@@H](C)O)NC(=O)c2csc(n2)-c2cc(O)c(-c3nc(C(=O)NCCN(C)C)cs3)nc2-c2csc(n2)[C@@H]2COC(=O)c3c4c5c(cccc5n3O)COC(=O)[C@@H](O[C@H]3C[C@](C)(O)[C@H](N(C)C)[C@H](C)O3)[C@@H](OC4)[C@H](NC(=O)c3csc1n3)c1nc(cs1)C(=O)N2` are 0.015 µg/mL (≈ 0.0104 µM), 0.00046 µg/mL (≈ 0.00032 µM), 0.06 µg/mL (≈ 0.0417 µM), 0.17 mg/kg and 0.19 µM.
Take `CC(=O)NC[C@H]1CN(c2ccc(N3CCOCC3)c(F)c2)C(=O)O1` [LINEZOLID]: the ED99 in data set [7] was determined as 12 mg/kg.
Regarding `C=C(NC(=O)c1csc(-c2nc3c(cc2O)-c2nc(cs2)C(=O)N[C@@H]([C@@H](C)O)C(=O)N/C(=C(\C)OC)c2nc(cs2)C(=O)N[C@@H]2c4nc(cs4)C(=O)N[C@@H](COC(=O)c4c5c6c(cccc6n4O)COC(=O)[C@@H](O[C@H]4C[C@](C)(O)[C@H](N(C)C)[C@H](C)O4)[C@H]2OC5)c2nc-3cs2)n1)C(N)=O` [MJ347-81F4 A], the MIC is 0.007 µg/mL (≈ 0.00487 µM) in data set [1], 0.015 µg/mL (≈ 0.0104 µM) in data set [8], 0.002 µg/mL (≈ 0.00139 µM) in data set [2] and 0.03 µg/mL (≈ 0.0209 µM) in data set [3].
On to `CO/C(C)=C1/NC(=O)[C@H]([C@@H](C)O)NC(=O)c2csc(n2)-c2cc(O)c(-c3nc(C(=O)O)cs3)nc2-c2csc(n2)[C@@H]2COC(=O)c3c4c5c(cccc5n3O)COC(=O)[C@@H](O[C@H]3C[C@](C)(O)[C@H](N(C)C)[C@H](C)O3)[C@@H](OC4)[C@H](NC(=O)c3csc1n3)c1nc(cs1)C(=O)N2` [NOCATHIACIN ACID], for which the results for the MIC in data set [1], in data set [2] and in data set [3] were 8 µg/mL (≈ 5.84 µM), 2 µg/mL (≈ 1.46 µM) and over 8 µg/mL, respectively. Further, inhibition in data set [5] was half-maximal at 1.12 µM (IC50).
